Measured values from ChEMBL document CHEMBL5705906 (Nat Commun, 2017).
Calls of active or inactive are those of the source. The calls are words filed in the database; no cut-off is given here.

Assays:
[1] = tested on: Epidermal growth factor receptor (Homo sapiens), P00533 [UNDEFINED MUTATION]; conditions: PC-9, dose 10-1000 nM
[2] = tested on: Epidermal growth factor receptor (Homo sapiens), P00533 [UNDEFINED MUTATION]; conditions: PC-9, dose 10-1000 nM; remark: listed apart in the source
[3] = tested on: Epidermal growth factor receptor (Homo sapiens), P00533 [UNDEFINED MUTATION]; conditions: PC-9, dose 10-1000 nM; remark: listed apart in the source
[4] = tested on: Epidermal growth factor receptor (Homo sapiens), P00533 [UNDEFINED MUTATION]; conditions: PC-9, dose 10-1000 nM; remark: listed apart in the source
[5] = tested on: BaF3; test: Inhibition of EGFR-C797S/T790M/L858R mutant in mouse BaF3 cells assessed as inhibition of EGFR phosphorylation at 10 to 1000 nM incubated for 6 hrs by Western blotting analysis; format: cell-based; conditions: dose 10-1000 nM
How it was run: (§1)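 Ba/F3 cells expressing EGFR-L858R-series mutants treated with inhibitors for 6 h. SDS lysates quantified by BCA, run on SDS-PAGE and blotted to PVDF. Probed for phospho-EGFR (Tyr1068), total EGFR and downstream phospho-proteins.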

[6] = tested on: BaF3; test: Inhibition of EGFR-C797S/T790M/L858R mutant in mouse BaF3 cells assessed as inhibition of S6 phosphorylation at 10 to 1000 nM incubated for 6 hrs by Western blotting analysis; format: cell-based; conditions: dose 10-1000 nM
How it was run: as §1

[7] = tested on: BaF3; test: Inhibition of EGFR-C797S/T790M/L858R mutant expressed in mouse BaF3 cells assessed as inhibition of ERK phosphorylation at 10 to 1000 nM incubated for 6 hrs by Western blotting analysis; format: cell-based; conditions: dose 10-1000 nM
How it was run: as §1

[8] = tested on: BaF3; test: Inhibition of EGFR-C797S/T790M/L858R mutant expressed in mouse BaF3 cells assessed as inhibition of Akt phosphorylation at 10 to 1000 nM incubated for 6 hrs by Western blotting analysis; format: cell-based; conditions: dose 10-1000 nM
How it was run: as §1

[9] = tested on: BaF3; test: Inhibition of EGFR-C797S/T790M/del19 mutant in mouse BaF3 cells assessed as reduction in EGFR phosphorylation at 10 to 1000 nM by Western blotting analysis; format: cell-based; conditions: dose 10-1000 nM
[10] = tested on: PC-9; test: Inhibition of EGFR T790M/del19 mutant in human PC-9 cells assessed as reduction in ERK phosphorylation at 10 to 1000 nM by Western blotting analysis; format: cell-based; conditions: dose 10-1000 nM
[11] = tested on: PC-9; test: Inhibition of EGFR T790M/del19 mutant in human PC-9 cells assessed as reduction in Akt phosphorylation at 10 to 1000 nM by Western blotting analysis; format: cell-based; conditions: dose 10-1000 nM
[12] = tested on: BaF3; test: Inhibition of EGFR-C797S/T790M/del19 mutant in mouse BaF3 cells assessed as reduction in Akt protein level at 10 to 1000 nM by Western blotting analysis; format: cell-based; conditions: dose 10-1000 nM
[13] = tested on: BaF3; test: Inhibition of EGFR-C797S/T790M/del19 mutant in mouse BaF3 cells assessed as reduction in S6 protein level at 10 to 1000 nM by Western blotting analysis; format: cell-based; conditions: dose 10-1000 nM
[14] = tested on: PC-9; test: Inhibition of EGFR T790M/del19 mutant in human PC-9 cells assessed as reduction in EGFR phosphorylation at 10 to 1000 nM by Western blotting analysis; format: cell-based; conditions: dose 10-1000 nM
[15] = tested on: NCI-H460; test: Anticancer activity against KRAS-mutated human NCI-H460 cells assessed as reduction in cell viability at 1 to 10000 nM incubated for 72 hrs by CellTiter-Glo assay; format: functional, cell-based; conditions: dose 1-10000 nM
[16] = tested on: BaF3; test: Inhibition of EGFR-C797S/T790M/del19 mutant in mouse BaF3 cells assessed as reduction in ERK protein level at 10 to 1000 nM by Western blotting analysis; format: cell-based; conditions: dose 10-1000 nM
[17] = tested on: A549; test: Anticancer activity against KRAS-mutated human A549 cells assessed as reduction in cell viability at 1 to 10000 nM incubated for 72 hrs by CellTiter-Glo assay; format: functional, cell-based; conditions: dose 1-10000 nM
[18] = tested on: BaF3; test: Inhibition of EGFR-C797S/T790M/del19 mutant in mouse BaF3 cells assessed as reduction in ERK phosphorylation at 10 to 1000 nM by Western blotting analysis; format: cell-based; conditions: dose 10-1000 nM
[19] = tested on: BaF3; test: Inhibition of EGFR-C797S/T790M/del19 mutant in mouse BaF3 cells assessed as reduction in Akt phosphorylation at 10 to 1000 nM by Western blotting analysis; format: cell-based; conditions: dose 10-1000 nM
[20] = tested on: PC-9; test: Inhibition of EGFR T790M/del19 mutant in human PC-9 cells assessed as reduction in S6 phosphorylation at 10 to 1000 nM by Western blotting analysis; format: cell-based; conditions: dose 10-1000 nM
[21] = tested on: BaF3; test: Inhibition of EGFR-C797S/T790M/del19 mutant in mouse BaF3 cells assessed as reduction in S6 phosphorylation at 10 to 1000 nM by Western blotting analysis; format: cell-based; conditions: dose 10-1000 nM
[22] = tested on: Ba/F3 EGFR-Del19/T790M/C797S; test: Cytotoxicity against mouse Ba/F3 EGFR-Del19/T790M/C797S cells assessed as inhibition of cell viability by measuring fold change at 300 nM incubated for 72 hrs in presence of cetuximab by CellTiter-Glo assay; format: functional, cell-based
[23] = tested on: PC-9; format: functional, organism-based; conditions: Homo sapiens, dose 50.0 mg/kg, route po, time 15.0 day
[24] = tested on: PC-9; format: functional, organism-based; conditions: Homo sapiens, dose 50.0 mg/kg, route po, time 60.0 day
[25] = tested on: PC-9; test: Anti-tumor activity against EGFR T790M/del19 mutant expressing gefitinib-resistant human PC-9 cells xenografted in Balb-c nu/nu mouse assessed as prolonged survival at 50 mg/kg, po administered for 42 days; format: functional, organism-based; conditions: time 42.0 day
[26] = tested on: PC-9; test: Anti-tumor activity against EGFR T790M/del19 mutant expressing gefitinib-resistant human PC-9 cells xenografted in Balb-c nu/nu mouse assessed as growth inhibition at 50 mg/kg, po administered for 42 days; format: functional, organism-based; conditions: time 42.0 day
How it was run: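 Balb-c nu/nu mice were implanted subcutaneously with 6×10^6 PC9-triple-mutant or PC9-T790M cells in 100 µl 1:2 Matrigel. At a mean tumour volume of ~200 mm³, mice were randomized (top and bottom 5% excluded) and dosed once daily by oral gavage. Caliper volume (0.5×L×W²) was measured twice weekly and expressed relative to day 0. n≥6 per group; Mann-Whitney U test.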

[27] = tested on: PC-9; format: functional, organism-based; conditions: Homo sapiens, dose 50.0 mg/kg, route po, time 60.0 day; remark: listed apart in the source

Epidermal growth factor receptor (Homo sapiens), P00533 [UNDEFINED MUTATION], sequence (P00533 whole entry, looked up, stated change not applied): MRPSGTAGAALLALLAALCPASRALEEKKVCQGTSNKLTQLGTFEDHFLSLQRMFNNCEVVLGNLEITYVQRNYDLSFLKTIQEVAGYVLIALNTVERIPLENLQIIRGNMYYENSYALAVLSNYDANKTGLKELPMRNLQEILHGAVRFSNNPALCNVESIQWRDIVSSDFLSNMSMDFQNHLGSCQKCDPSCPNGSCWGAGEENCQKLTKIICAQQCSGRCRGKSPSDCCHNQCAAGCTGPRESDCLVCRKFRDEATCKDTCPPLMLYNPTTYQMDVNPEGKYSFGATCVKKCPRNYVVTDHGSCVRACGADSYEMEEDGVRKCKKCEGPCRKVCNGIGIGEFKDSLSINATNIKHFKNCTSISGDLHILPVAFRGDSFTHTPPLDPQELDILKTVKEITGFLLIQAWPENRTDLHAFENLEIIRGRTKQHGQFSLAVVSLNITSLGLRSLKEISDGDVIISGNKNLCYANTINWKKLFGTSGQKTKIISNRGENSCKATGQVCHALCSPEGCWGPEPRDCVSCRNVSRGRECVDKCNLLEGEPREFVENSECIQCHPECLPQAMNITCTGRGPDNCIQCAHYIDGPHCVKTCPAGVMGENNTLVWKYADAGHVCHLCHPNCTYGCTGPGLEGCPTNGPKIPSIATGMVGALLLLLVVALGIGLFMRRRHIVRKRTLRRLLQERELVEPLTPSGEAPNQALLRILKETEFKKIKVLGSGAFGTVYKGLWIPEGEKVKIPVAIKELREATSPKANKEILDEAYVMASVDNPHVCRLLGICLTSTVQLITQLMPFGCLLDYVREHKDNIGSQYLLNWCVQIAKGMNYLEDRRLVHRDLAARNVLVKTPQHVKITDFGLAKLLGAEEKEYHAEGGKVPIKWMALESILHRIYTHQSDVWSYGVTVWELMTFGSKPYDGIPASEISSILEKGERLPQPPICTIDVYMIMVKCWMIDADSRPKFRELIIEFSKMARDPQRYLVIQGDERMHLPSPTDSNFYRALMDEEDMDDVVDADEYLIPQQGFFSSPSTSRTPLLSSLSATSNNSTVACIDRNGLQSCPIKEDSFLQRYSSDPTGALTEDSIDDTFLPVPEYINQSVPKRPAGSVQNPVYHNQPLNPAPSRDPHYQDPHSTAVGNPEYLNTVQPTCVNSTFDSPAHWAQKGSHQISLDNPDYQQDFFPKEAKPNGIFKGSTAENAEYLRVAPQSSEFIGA

| SMILES | inhibition [9] | inhibition [10] | inhibition [11] | inhibition [12] | inhibition [13] | inhibition [14] | Activity [15] | inhibition [16] | Activity [17] | inhibition [18] | inhibition [19] | inhibition [20] | inhibition [21] | also measured |
| --- | --- | --- | --- | --- | --- | --- | --- | --- | --- | --- | --- | --- | --- | --- |
| COc1cc(N2CCC(N)CC2)ccc1Nc1ncc(Cl)c(-c2c[nH]c3ccccc23)n1 | – | – | – | – | – | – | – | – | – | – | – | – | – | inhibition [1]: Active; inhibition [2]: Active; inhibition [3]: Active; inhibition [4]: Active |
| COc1cc(N2CCC(N3CCN(C)CC3)CC2)ccc1Nc1ncc(Cl)c(Nc2ccccc2S(=O)(=O)C(C)C)n1 | – | – | – | – | – | – | – | – | – | – | – | – | – | inhibition [5]: inactive; inhibition [6]: inactive; inhibition [7]: inactive; inhibition [8]: inactive |
| CN(C)C/C=C/C(=O)Nc1cc2c(Nc3ccc(F)c(Cl)c3)ncnc2cc1O[C@H]1CCOC1 [AFATINIB] | inactive | Active | Active | inactive | inactive | Active | Active | inactive | Active | inactive | inactive | Active | inactive | – |
| C=CC(=O)Nc1cc(Nc2nccc(-c3cn(C)c4ccccc34)n2)c(OC)cc1N(C)CCN(C)C | inactive | Active | Active | inactive | inactive | Active | Active | inactive | Active | inactive | inactive | Active | inactive | Activity [22]: inactive; Activity [23]: inactive; inhibition [24]: Active; Activity [25]: Active; Activity [26]: Active; inhibition [27]: Active |
